# Measured values published in ChEMBL document CHEMBL1125234, “Novel pyrrolo[2,3-d]pyrimidine antifolates: synthesis and antitumor activities” (J Med Chem, 1991).
# Legend:
# [1] = In vitro growth inhibitory activity against KB human epidermoid carcinoma cells.; assay type: functional
# In short: (§1)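 Cells seeded at 1 × 10^4 cells/mL in 96-well plates, MEM with 10% fetal calf serum, 37 °C, 5% CO₂, 24 h. Antifolate added in 10% MEM at final 0.15-80 ng/mL, then culture continued 72 h at 37 °C. Cell number estimated by MTT; IC50 taken as concentration giving 50% growth inhibition. Means ± SE of three experiments.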
# A549 = assay: In vitro growth inhibitory activity against A549 human nonsmall cell lung carcinoma cells.; assay type: functional, cell-based; in short: as §1
Structure (SMILES),IC50 (A549) [ng/mL],IC50 [1] [ng/mL]
Nc1nc(N)c2c(n1)NCC2CCCc1ccc(C(=O)N[C@H](CCC(=O)O)C(=O)O)cc1 (stereo not given in full),4.9,0.49
CC(CCC1CNc2nc(N)nc(N)c21)c1ccc(C(=O)N[C@H](CCC(=O)O)C(=O)O)cc1 (stereo not given in full),1.6,0.3

# Continued, in another order:
IC50 (A549) [ng/mL],Structure (SMILES),IC50 [1] [ng/mL]
2.3,CC(CCc1c[nH]c2nc(N)nc(N)c12)c1ccc(C(=O)N[C@H](CCC(=O)O)C(=O)O)cc1 (stereo not given in full),0.59
4.5,Nc1nc(N)c2c(CCCc3ccc(C(=O)N[C@H](CCC(=O)O)C(=O)O)cc3)c[nH]c2n1,0.27
35,CN(Cc1cnc2nc(N)nc(N)c2n1)c1ccc(C(=O)N[C@@H](CCC(=O)O)C(=O)O)cc1 [METHOTREXATE],5.02
